From PubChem BioAssay
ZTA DNA inh = counter-screen for EBNA-1 inhibitors: inhibitors of Epstein-Barr virus ZTA. P03206. ZTA-DNA binding, fluorescence polarization. inhibition, % at 11 µM. 320,000 compounds, 0.15% hits. AID 2234; in the data active = inhibition above about 33%
Target sequence (P03206 whole entry, looked up): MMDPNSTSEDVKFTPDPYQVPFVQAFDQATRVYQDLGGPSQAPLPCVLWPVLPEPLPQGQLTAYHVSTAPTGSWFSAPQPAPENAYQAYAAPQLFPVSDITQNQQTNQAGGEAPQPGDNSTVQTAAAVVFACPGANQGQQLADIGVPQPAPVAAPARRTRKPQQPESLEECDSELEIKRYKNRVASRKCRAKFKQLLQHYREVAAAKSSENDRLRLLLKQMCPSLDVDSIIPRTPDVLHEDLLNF
EBNA-1 inh = blocks EBNA-1 binding to DNA; EBNA-1 DNA binding, fluorescence polarization; inhibition, % at 14.8 µM; 300,000 compounds, 0.34% hits; in the data active = inhibition above about 28%
PP1 inh = counter-screen for PP5 inhibitors: inhibitors of human PP1-alpha; purified PP1alpha, OMFP fluorescence; P62136; 320,000 compounds, 0.9% hits; inhibition, % at 6.7 µM;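 active = inhibition above the mean inhibition of all tested compounds plus 3 SD, computed separately for each screening campaign, cut at about 15% in these data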
Target sequence (P62136 whole entry, looked up): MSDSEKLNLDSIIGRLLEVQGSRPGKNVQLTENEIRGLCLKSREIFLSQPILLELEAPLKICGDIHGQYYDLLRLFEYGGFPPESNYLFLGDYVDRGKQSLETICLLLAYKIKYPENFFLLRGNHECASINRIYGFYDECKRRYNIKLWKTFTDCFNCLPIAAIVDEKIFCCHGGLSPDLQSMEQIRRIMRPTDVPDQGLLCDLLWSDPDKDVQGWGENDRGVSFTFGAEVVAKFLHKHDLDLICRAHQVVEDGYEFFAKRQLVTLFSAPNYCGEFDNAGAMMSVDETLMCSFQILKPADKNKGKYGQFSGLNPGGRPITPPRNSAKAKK
PP5 inh = PP5 (human) phosphatase inhibition. 320,000 compounds, 0.18% hits. P53041. AID 1987. purified PP5c, OMFP substrate fluorescence. inhibition, % at 6.7 µM;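 active = inhibition above the campaign's mean inhibition across all tested compounds plus 3 SD, cut at about 9.5% in these data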;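 note: 0% = DMSO only and 100% = 100 µM cantharidin control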
HCV core dimer = blocks dimerization of HCV core protein; TR-FRET GST/Flag-core106 dimerization, 1536-well; inhibition, % at 5 µM; 300,000 compounds, 0.33% hits;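 active = inhibition above the mean of all tested compounds plus 3 SD, set per screening campaign, cut at about 45% in these data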
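System: GST-tagged and Flag-tagged HCV core protein residues 1-106 / Input: core106 proteins, GST 13.5 nM and Flag 17 nM / Buffer or medium: KF-containing HEPES buffer, pH 7.45, DTT, CHAPS, BSA / Probe or stimulus: Eu-anti-GST and XL665-anti-Flag labelled anti-tag antibodies / Schedule: 4 h, 22.5 °C incubation / Technique: TR-FRET 671 and 617 nm emission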
PP1 inh confirm = human PP1 phosphatase inhibition, confirmation; inhibition, % at 6.7 µM; shares compounds with PP1 inh; AID 2358; purified PP1alpha, OMFP substrate fluorescence; 1,900 compounds, 52% hits;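 active = mean PP1 inhibition above a set limit taken from the earlier primary screen, cut at about 15% in these data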
PP5 inh counter = PP5 phosphatase inhibition, counter-screen for PP1 inhibitors; inhibition, % at 6.7 µM; 1,900 compounds, 4% hits; purified PP5c, OMFP fluorescence; AID 2360; shares compounds with PP1 inh;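 active = mean PP5 inhibition over triplicate wells above about 9.5% taken from the earlier PP1 screen, limit read from the data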
Active calls of the source: *; x = no result shown; ! = not active in a repeat. An excerpt weighted towards active compounds, which were near 1.7% of everything screened.

SMILES	ZTA DNA inh	EBNA-1 inh	PP1 inh	PP5 inh	HCV core dimer	PP1 inh confirm	PP5 inh counter
CCCCc1cc(=O)oc2cc(OC(C)C(=O)NCC3CCC(C(=O)O)CC3)c(Cl)cc12 (stereo not given)	-0.2	-4.2	54.3*	1.5	3.3	-2.9	-3.5
O=C(N/C(=C\c1cccc([N+](=O)[O-])c1)C(=O)N(CCO)CCO)c1ccco1	2.3	-16.6	-4.3	2.4	-3.3	x	x
COc1ccc(N2CCN(c3ncnc4scc(-c5ccc(C)cc5)c34)CC2)cc1	-3.6	3.6	5.4	1.4	0.9	x	x
CNc1cnn(-c2ccccc2)c(=O)c1Cl	4.0	4.5	-2.1	-2.5	-3.3	x	x
Cc1c(C#N)c(N=CN(C)C)c(C(=O)c2ccc(Br)cc2)n1-c1ccc(Cl)cc1	-13.0	-4.4	5.8	6.2	4.4	x	x
COc1ccc(NCc2nnc(SCc3ccc(Cl)cc3)n2-c2ccccc2)cc1	1.3	9.2	6.0	5.5	2.6	x	x
Brc1ccc(N/N=C(/N=Nc2nn[nH]n2)c2ccccc2)cc1	0.4	-14.3	19.2*	6.1	0.9	24.2*	6.7
COc1cc(OC)cc(C(=O)NCCOc2ccccc2)c1	12.0	-3.1	-0.9	-0.1	7.1	x	x
CCOC(=O)c1[nH]nc(C(=O)c2ccc(Br)cc2)c1O	1.2	-5.6	31.1*	-0.1	1.7	30.4*	-2.7
COc1ccc(C2=NN(C(=O)CN3CCCC3)C(c3ccc(OC)cc3)C2)cc1 (stereo not given)	-13.1	-8.9	0.1	-0.6	1.4	x	x
Cc1ccc2nc(-c3ccccn3)c(Nc3ccccc3C)n2c1	-1.9	-1.7	30.0*	4.3	1.7	41.7*	5.2
O=C1C=C(NNC(=O)c2ccccc2Br)CCC1	4.5	0.0	-0.1	3.8	-1.0	x	x
Cc1ccc(/C=C2\SC(=S)N(CC(=O)Nc3ncc(Cc4ccccc4Cl)s3)C2=O)cc1	-1.2	-22.6	-0.4	2.9	31.7	x	x
N[C@@H](Cc1cc(I)c(Oc2ccc(O)c(I)c2)c(I)c1)C(=O)O	-13.0	7.1	28.3*!	0.8	-23.8	15.0	-5.5
O=C(c1cnn(-c2ccccc2)c1)c1cc(F)ccc1O	-10.4	8.5	-0.9	0.8	4.8	x	x
O=C(Nc1ccc2ccccc2n1)Nc1cccs1	3.0	8.5	-3.4	-2.5	-1.3	x	x
CCOC(=O)N1CCN(S(=O)(=O)c2ccc(C(=O)Nc3nnc(CSC)o3)cc2)CC1	4.5	-5.5	18.2*	-4.5	-11.7	5.6	0.8
O=C(c1cccc(C(=O)N2CCN(c3ncccn3)CC2)c1)N1CCN(c2ncccn2)CC1	-16.8	2.3	-3.0	-0.4	-3.8	x	x
COc1ccc(Oc2cn[nH]c2-c2ccc(O)cc2O)cc1	6.5	13.3	-1.5	2.7	-0.9	x	x
O=C1/C(=C/c2ccccc2Cl)SC(=S)N1CCCC(=O)N(CCO)c1ccccc1	3.0	7.5	17.8*	1.3	-0.1	15.0	5.3
COc1cc([N+](=O)[O-])cc(/C=N/NC(=O)C(C)Nc2ccccc2C)c1O (stereo not given)	-11.5	-9.2	22.2*	2.8	-11.9	14.7	-5.5
COc1cc(/C=N/NC(=O)c2ccc(C)nc2)cc([N+](=O)[O-])c1O	-1.5	-13.1	1.2	1.6	-14.5	x	x
CCOc1ccc(NC(=O)c2cccc(-n3cccc3)c2)cc1S(=O)(=O)N1CCOCC1	12.9	x	21.5*	4.1	x	22.7*	1.2
Cc1ccc2[nH]c3c(=O)n(CC(=O)Nc4ccccc4N4CCN(C)CC4)ncc3c2c1	1.0	-14.4	-2.8	-0.2	-3.2	x	x
CC1CC(C)CN(CCCNC(=O)Cn2cccc2C(=O)c2ccccc2)C1 (stereo not given)	-0.6	-17.0	6.4	-3.2	-1.1	x	x
SMILES	ZTA DNA inh	EBNA-1 inh	PP1 inh	PP5 inh	HCV core dimer	PP1 inh confirm	PP5 inh counter
O=C(Nc1ccc(S(=O)(=O)N2CCCCCC2)cc1)c1[nH]ncc1[N+](=O)[O-]	1.5	4.4	57.8*	-0.1	15.3	16.2*	-4.2
CC(OC(=O)CNC(=O)c1sc2ccccc2c1Cl)C(=O)NC1(C#N)CCCCC1 (stereo not given)	2.6	x	0.2	-0.5	x	x	x
CCOc1ccc(C(=O)CCC(=O)N2CCN(S(=O)(=O)c3cccc(F)c3)CC2)cc1	5.1	x	-4.7	2.8	x	x	x
COC(=O)c1ccc(C2/C(=C(\O)c3ccc(OC)c(C)c3)C(=O)C(=O)N2c2cc(C)on2)cc1 (stereo not given)	-0.1	-5.6	19.2*	2.2	17.0	15.9*	-5.5
Cc1c(Cl)cccc1NC(=O)Nc1cc(C(C)(C)C)on1	-11.7	7.3	4.8	3.6	-12.4	x	x
O=C(NCc1ccccc1)c1ccc2nc(-c3ccco3)c(-c3ccco3)nc2c1	8.7	17.5	28.0*	2.2	72.7*	8.0	7.5
COc1ccc2cc3c(N)nn(C(=O)Cc4ccc(Cl)cc4)c3nc2c1	7.8	2.5	21.0*	1.1	-2.4	11.7	-4.3
CCOc1ccc(S(=O)(=O)NCc2ccc(OC)cc2)c2cccnc12	10.8	1.8	67.9*	-1.4	2.6	-1.3	2.0
C=CCCCCCCCCC(=O)Nc1ncccn1	-5.5	-10.1	1.8	4.3	5.0	x	x
O=C(Nc1nnc(-c2ccc3c(c2)CCCC3)o1)C1COc2ccccc2O1 (stereo not given)	3.9	-4.6	37.8*	0.6	6.0	37.3*	1.0
CCOC(=O)NN1C(=O)c2ccccc2NC12CCCC2	-13.9	-2.5	-1.2	0.6	-2.4	x	x
CC1Cc2cc(/C(O)=C3/C(=O)C(=O)N(CCCn4ccnc4)C3c3ccc(Br)cc3)ccc2O1 (stereo not given)	1.4	-3.3	26.3*	1.2	4.7	31.3*	1.0
CC(C)c1cc2c(c(O)c1O)[C@@]13CCCC(C)(C)C1CC2OC3=O (stereo not given in full)	-11.0	-1.2	44.1*	0.4	4.1	2.5	-4.2
Cc1ccc2[nH]cc(CCNC(=O)C3CCCO3)c2c1 (stereo not given)	1.5	6.4	1.6	-0.5	-1.1	x	x
